# An excerpt weighted towards active compounds, which were near 2.2% of everything screened.
# ERAP1 HTS inh = ERAP1 (human) enzyme inhibition | Q9NZ08 | recombinant ERAP1, Leu-AMC fluorescence, 60 min | inhibition, % at 10.7 µM | 340,000 tested, 0.15% active | AID 652197;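 active means mean replicate inhibition of at least 30%, or all replicates individually reaching that 30% level; inactive means mean below 30% and not every replicate reaching it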;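 further: 0% = neutral control wells and 100% = L-leucinethiol positive control wells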
# Target sequence (Q9NZ08 whole entry, looked up): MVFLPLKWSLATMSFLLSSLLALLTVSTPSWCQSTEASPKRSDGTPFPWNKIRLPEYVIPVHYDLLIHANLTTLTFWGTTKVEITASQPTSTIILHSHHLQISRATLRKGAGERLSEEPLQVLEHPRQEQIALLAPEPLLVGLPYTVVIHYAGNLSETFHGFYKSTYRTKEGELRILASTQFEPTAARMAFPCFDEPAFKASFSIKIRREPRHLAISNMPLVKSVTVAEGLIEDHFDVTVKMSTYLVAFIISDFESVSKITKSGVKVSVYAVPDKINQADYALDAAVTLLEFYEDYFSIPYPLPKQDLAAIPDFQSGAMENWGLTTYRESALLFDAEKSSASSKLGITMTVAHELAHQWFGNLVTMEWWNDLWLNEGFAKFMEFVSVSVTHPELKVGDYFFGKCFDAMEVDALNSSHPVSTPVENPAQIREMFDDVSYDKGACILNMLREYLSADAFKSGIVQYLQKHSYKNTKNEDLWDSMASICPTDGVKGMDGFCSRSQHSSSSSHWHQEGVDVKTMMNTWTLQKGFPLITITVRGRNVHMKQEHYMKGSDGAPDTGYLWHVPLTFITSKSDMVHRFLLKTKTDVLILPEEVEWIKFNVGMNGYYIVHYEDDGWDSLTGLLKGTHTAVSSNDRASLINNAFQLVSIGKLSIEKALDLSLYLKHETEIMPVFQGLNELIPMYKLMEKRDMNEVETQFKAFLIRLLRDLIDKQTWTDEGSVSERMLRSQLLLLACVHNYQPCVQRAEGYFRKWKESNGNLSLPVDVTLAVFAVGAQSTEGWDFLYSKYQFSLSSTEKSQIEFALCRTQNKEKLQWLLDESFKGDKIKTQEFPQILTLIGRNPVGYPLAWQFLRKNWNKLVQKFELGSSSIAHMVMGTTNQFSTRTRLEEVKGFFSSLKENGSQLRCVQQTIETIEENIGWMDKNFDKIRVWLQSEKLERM
# SIRT5 inh = sirtuin-5 (human) deacylase inhibition | Q9NXA8 | Purified SirT5, succinyl-peptide AMC, trypsin-coupled fluorescence | inhibition, % at 15 µM | 330,000 tested, 1.1% active | AID 652115; in the data active means inhibition above about 15%
# PGC1a acetyl inh = lowers PGC1a acetylation signal in U2OS cells. AlphaScreen anti-acetyl-lysine; with virally co-expressed GCN5 acetyltransferase. inhibition, % at 15.6 µM. 350,000 tested, 0.17% active. AID 651687;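 active means every replicate shows inhibition of at least 40%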;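 further: 0% = neutral control wells and 100% = positive control wells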
# FN deposit inh = fibronectin deposition inhibition; AH1F fibroblasts, Alexa488-fibronectin deposition fluorescence, overnight; inhibition, % at 12.6 µM; 350,000 tested, 0.086% active;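 active means mean inhibition across replicates of 30% or more, regardless of how many single replicates reach that level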;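 further: positive control wells lacked labelled fibronectin entirely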
#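 Assay system: AH1F fibroblasts assembling fluorescent fibronectin matrix; Amount: 10000 AH1F cells per well; Buffer or medium: DMEM, 2% serum; Probe or stimulus: Alexa488-fibronectin, 24 nM final in well; Doses: single compound dose, delivered by pin transfer; Incubation: 1 h adhesion, overnight exposure; Measured by: fluorescence 485/525 nm; Read-out: fibronectin deposition inhibition.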
# FGF22 binding = binders of recombinant human FGF22 by thermal shift. SYPRO orange fluorescence; percent of sucrose octasulfate shift, DMSO zero. activity (Tm shift, normalised), % at 9.99 µM. 340,000 tested, 1.5% active. Q9HCT0;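 active means mean Tm shift, scaled 0 neutral to 100 positive control, at about 1.3% or above, every replicate too, limit read from the data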
# The depositor's hits bear a star; x = not tested or not shown.
SMILES,ERAP1 HTS inh,SIRT5 inh,PGC1a acetyl inh,FN deposit inh,FGF22 binding
C[C@@H]1CN([C@H](C)CO)C(=O)c2cc(C#Cc3cccc(F)c3)cnc2O[C@H]1CN(C)C(=O)C1CCOCC1,x,x,9,x,x
COCC(=O)Nc1ccc2c(c1)C(=O)N(C)[C@@H]1CC[C@H](CC(=O)OC)O[C@@H]1CO2,x,x,10,-2,-1
COC(=O)c1c(-c2ccc(OC)cc2)oc2ccc(-c3cc(OC)c(OC)c(OC)c3)cc12,-5,23*,8,-3,0
Cc1nnc(SCC2=C(C(=O)O)N3C(=O)C(NC(=O)Cn4nc(C(F)F)c(Cl)c4C)C3SC2)s1 (stereo not given),2,-4,x,5,43*
N/C(=N\OC(=O)c1cc(Br)ccc1Cl)c1ccccn1,4,1,3,-1,43*
CO[C@H]1CC[C@H]2CCN(C)C(=O)[C@@H](C)[C@H](OC)CN(C)C(=O)c3cc(C#N)ccc3OC[C@@H]1O2,-2,16*,1,2,0
COc1ccc(NC2CC(=O)N(c3cccc([N+](=O)[O-])c3)C2=O)cc1 (stereo not given),-1,-1,-8,x,0
CCN1CCN(C(=O)/C=C/c2ccc(OC)cc2)CC1,-3,0,x,6,0
COc1ccc2[nH]c(=O)c(CN(CC3CCCO3)S(=O)(=O)c3ccccc3)cc2c1 (stereo not given),5,-9,x,0,44*
O=C(Nc1ccc(Br)cc1)Nc1ccccc1F,0,-2,2,-9,0
O=S(=O)(c1ccc(-c2ccccc2)cc1)N1CCOCC1,x,x,-15,11,x
COCCNc1nc2c(c(=O)n(C)c(=O)n2C)n1CCCc1ccccc1,24,x,6,1,0
COc1cc(C2Nc3cccc4cccc(c34)N2)ccc1OC(C)=O,x,x,56*,x,x
O=C(C1=C[C@@H](c2coc3ccccc3c2=O)C[C@@H](OCc2ccc(CO)cc2)O1)N1CCN(Cc2ccccc2)CC1,5,0,-7,x,1.4*
O[C@H]1C[C@H](c2ccccc2)N(Cc2cccs2)C[C@@H]1n1cc(-c2ccc(F)cc2)nn1,-1,16*,-7,1,1
C=CCn1c(SCC(=O)Nc2cc(C)on2)nnc1C1COc2ccccc2O1 (stereo not given),4,5,x,4,0
COc1ccccc1S(=O)(=O)N[C@@H]1CC[C@H](CC(=O)N2CCCCC2)O[C@H]1CO,2,1,-7,x,0
Cc1ccc(-c2ccc3c(c2)O[C@H](CN(C)C(=O)C2CCCCC2)[C@H](C)CN([C@H](C)CO)S3(=O)=O)cc1,x,x,4,-14,x
O=C(NC1CCC1)[C@H]1[C@H](CO)[C@H]2Cn3c(ccc(-c4ccc(F)cc4)c3=O)[C@H]2N1Cc1ccccn1,-7,-5,x,x,0
CCCC(=O)Nc1ccc2c(c1)C(=O)N(C)[C@@H]1CC[C@@H](CC(=O)NC3CCCC3)O[C@H]1CO2,0,-5,0,5,0
COc1ccccc1C(=O)Nc1ccc(-c2nnc(SCC(=O)O)n2C)cc1,x,x,-1,1,x
CC(C)(C)OC(=O)N1CCC(NC(=O)c2[nH]cnc2C(=O)Nc2ccccc2F)CC1,0,x,6,-7,43*
CCOc1ccc2nc(Cl)sc2c1,3,-1,5,2,43*
C[C@@H]1CN([C@H](C)CO)C(=O)c2cc(NC(=O)Cc3ccccc3)ccc2O[C@H]1CN(C)CC1CC1,-2,3,3,x,0
CC[C@H](C)[C@H](NC(N)=O)C(=O)NCCc1ccc(OC)c(OC)c1,-1,0,-3,-7,43*
SMILES,ERAP1 HTS inh,SIRT5 inh,PGC1a acetyl inh,FN deposit inh,FGF22 binding
COc1ccc(-c2[nH]ncc2CN(C)Cc2cccnc2)c(OC)c1,7,-1,-7,0,43*
O=C(CNc1n[nH]c(=O)[nH]c1=O)N/N=C/c1ccccc1,4,0,x,5,0
COc1cccc(S(=O)(=O)N(C)C[C@@H]2Oc3cc(C#CCC(C)C)ccc3S(=O)(=O)N([C@@H](C)CO)C[C@@H]2C)c1,-1,-5,3,-8,0
Cc1ccccc1-c1cnc2c(c1)C(=O)N([C@H](C)CO)C[C@@H](C)[C@H](CN(C)C(=O)CN(C)C)O2,-3,-4,-9,-2,0
O=C(N[C@@H]1CC[C@H](CCn2cc(C3(O)CCCC3)nn2)O[C@@H]1CO)C1CCOCC1,-3,-4,-13,-1,0
O=C(NCCC1=CCCCC1)C(=O)NCC1OCCCN1S(=O)(=O)c1ccc(F)cc1 (stereo not given),-7,0,-8,14,44*

# Source: PubChem
